Here are results for 22 compounds from ChEMBL document CHEMBL1138814, “Synthesis, antiviral activity, and mode of action of some 3-substituted 2,5,6-trichloroindole 2'- and 5'-deoxyribonucleosides” (J Med Chem, 2004).

As usually defined, the IC50 is the concentration that inhibits the measured activity by half.

Where only a bound is given, the exact number is not on record here.

Assay [1] concerns HFF. In words: Cytotoxicity produced in stationary HFF cells was determined by microscopic inspection of uninfected cells. Format: functional, cell-based. The following applies: Homo sapiens. The method, boiled down: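 Cytotoxicity was scored visually by microscopy on stationary HFF cells not affected by virus, at the time of HCMV plaque enumeration, in duplicate wells. IC50 came from linear regression of percent inhibition against log concentration.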

Assay [2] has as its system HFF. The assay is described as follows: Inhibitory concentration required against human cytomegalovirus (HCMV) expressed in HFF cells was determined by plaque reduction assay. Type of assay: functional, cell-based. The method, boiled down:
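HCMV Towne strain at about 100 pfu/cm² was adsorbed onto HFF monolayers. Compounds from 10 mg/mL DMSO stocks were diluted in growth medium and added at four to eight concentrations in duplicate wells. After 7–10 days at 37 °C, cells were fixed and stained with crystal violet and plaques counted microscopically. Percent plaque reduction versus no drug was regressed against log concentration to give IC50.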
For orientation: In a plaque reduction assay, fewer plaques than in the control indicate reduced infectivity or spread.

A short description of assay [3]: Inhibitory concentration required against herpes simplex virus type-1 (HSV-1) expressed in BSC-1 cells was determined by ELISA assay. Format: functional, cell-based, Cercopithecidae. The method, boiled down:
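BSC-1 cells (10 000/well, MEM(E) with 10% calf serum) were incubated overnight. Drug (quadruplicate) and HSV-1 at 100 pfu/well were then added, followed by 3 days at 37 °C. Plates were blocked and probed with HRP-conjugated rabbit anti-HSV-1 antibody, developed with TMB and stopped with H2SO4, with absorbance read at 450 and 570 nm. Percent absorbance reduction versus no drug was regressed against log concentration to give IC50.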
In general terms: ELISA stands for enzyme-linked immunosorbent assay.

Assay [4] in a line: Cytotoxicity against KB cells was determined by crystal violet staining and spectrophotometric quantitation of dye eluted from stained cells. The following applies: Homo sapiens. Type of assay: functional, cell-based. The procedure, abridged: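 KB cells were seeded at 3000–5000 per well and incubated overnight. Compound was added at six to eight concentrations for 48 h at 37 °C in CO2, covering two population doublings. Cells were fixed in 95% ethanol and stained with 0.1% crystal violet, and the dye was eluted with acidified ethanol and read at 570 nm. IC50 came from regression of percent inhibition against log concentration.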

Assay [5] relates to HFF. The assay is described as follows: Inhibitory concentration required against human cytomegalovirus (HCMV) C4 strain (UL56 + UL89 mutant gene) expressed in HFF cells was determined by plaque reduction assay. Type of assay: functional, cell-based. The method, boiled down: (§1)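 HFF monolayers in 24-well dishes were infected with about 100 pfu HCMV per cm² (wild type Towne; mutant strains carry UL56, UL89 or UL56 + UL89 mutations). After adsorption, drug from 10 mg/mL DMSO stock was diluted in medium and added at four to eight concentrations in duplicate wells. Cells were held 7–10 days at 37 °C, then crystal-violet stained and plaques counted against no-drug controls. IC50 came from linear regression of % inhibition versus log10 concentration, averaged over two experiments.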

Assay [6] has as its system HFF. The assay is described as follows: Inhibitory concentration required against human cytomegalovirus (HCMV) r56 strain (UL56 mutant gene) expressed in HFF cells was determined by plaque reduction assay. Type of assay: functional, cell-based. The method, boiled down: as §1
In assay [7] the test system is HFF. The assay is described as follows: Inhibitory concentration required against human cytomegalovirus (HCMV) wild type expressed in HFF cells was determined by plaque reduction assay. Format: functional, cell-based. The method, boiled down:
as §1

Assay [8] has as its system HFF. The assay is described as follows: Inhibitory concentration required against human cytomegalovirus (HCMV) D10 strain (UL89 mutant gene) expressed in HFF cells was determined by plaque reduction assay. Format: functional, cell-based. The method, boiled down: as §1

As for `OC[C@H]1O[C@@H](n2c(Cl)nc3cc(Cl)c(Cl)cc32)C[C@@H]1O`, the concentration for half-maximal inhibition (IC50) in the assay on HFF [1] was over 100 µM; with HFF [2], 20 µM.

In the case of `OC[C@H]1O[C@@H](n2c(Cl)c(-c3ccco3)c3cc(Cl)c(Cl)cc32)C[C@@H]1O`, the IC50 with HFF [1] was 3.2 µM; in assay [3] it was 20 µM; in the assay with HFF [2] it was 3.6 µM; in assay [4] it was 50 µM.

Consider `OC[C@H]1O[C@@H](n2c(Cl)c(-c3ccsc3)c3cc(Cl)c(Cl)cc32)C[C@@H]1O`, for which the IC50 in the assay with HFF [1] came out at 32 µM; in assay [3], 20 µM; in the assay on HFF [2] it was 38 µM; in assay [4], 50 µM.

As to `COc1c(C#N)c2cc(Cl)c(Cl)cc2n1[C@H]1C[C@H](O)[C@@H](CO)O1`, the IC50 is over 100 µM with HFF [1], 90 µM in assay [3], 68 µM in the assay on HFF [2] and over 100 µM in assay [4].

On to `COc1c(C=O)c2cc(Cl)c(Cl)cc2n1[C@H]1C[C@H](O)[C@@H](CO)O1`, for which the IC50 is 100 µM in the assay on HFF [1], over 100 µM in assay [3], over 100 µM in the assay with HFF [2] and 20 µM in assay [4].

Turning to `CC(=O)c1c(Cl)n([C@H]2C[C@H](O)[C@@H](CO)O2)c2cc(Cl)c(Cl)cc12`, the 50% inhibitory concentration (IC50) with HFF [5] was 2.1 µM; with HFF [1] it was over 100 µM; in the assay on HFF [6], 1.8 µM; in the assay with HFF [7], 0.22 µM; in assay [3] it was 8 µM; in the assay with HFF [8], 0.76 µM. The IC50 is 0.3 µM in the assay on HFF [2] and 400 µM in assay [4].

`N#Cc1c(Cl)n([C@H]2C[C@H](O)[C@@H](CO)O2)c2cc(Cl)c(Cl)cc12`: the IC50 turned out to be 32 µM with HFF [1], 35 µM in assay [3], 0.3 µM with HFF [2] and 60 µM in assay [4].

As for `CC(=O)c1c(Br)n([C@H]2C[C@H](O)[C@@H](CO)O2)c2cc(Cl)c(Cl)cc12`, the IC50 was over 100 µM in the assay with HFF [1], over 100 µM in assay [3], 0.34 µM in the assay on HFF [2] and over 100 µM in assay [4].

`OC[C@H]1O[C@@H](n2c(Br)nc3cc(Cl)c(Cl)cc32)C(O)[C@@H]1O` (single isomer, unassigned): the IC50 is 29 µM with HFF [5]; 6.7 µM in the assay with HFF [6]; 0.99 µM in the assay on HFF [7]; 130 µM in assay [3]; 12 µM in the assay with HFF [8]; over 100 µM in assay [4].

For `OC[C@H]1O[C@@H](n2c(Cl)nc3cc(Cl)c(Cl)cc32)C(O)[C@@H]1O` (single isomer, unassigned), the results for the IC50 in assay [3] and in assay [4] were 102 µM and 210 µM, respectively.

`N#Cc1c(Cl)n(C2O[C@H](CO)[C@@H](O)C2O)c2cc(Cl)c(Cl)cc12` (single isomer, unassigned): the values for the IC50 in assay [3] and in assay [4] were over 100 µM and 35 µM, respectively.

Take `N#Cc1c(Cl)n(C2O[C@H](CN=[N+]=[N-])[C@@H](O)C2O)c2cc(Cl)c(Cl)cc12` (single isomer, unassigned): the IC50 was over 100 µM in the assay with HFF [1], 15 µM in assay [3], 3 µM in the assay with HFF [2] and 60 µM in assay [4].

With `O=Cc1c(Cl)n(C2O[C@H](CO)[C@@H](O)C2O)c2cc(Cl)c(Cl)cc12` (single isomer, unassigned), the IC50 in the assay on HFF [5] turned out to be 4.8 µM; in the assay with HFF [6], 1.8 µM; with HFF [7] it was 0.46 µM; in assay [3], 40 µM; in the assay on HFF [8] it was 0.88 µM; in assay [4], 45 µM.

In the case of `CC(=O)c1c(Cl)n(C2O[C@H](CO)[C@@H](O)C2O)c2cc(Cl)c(Cl)cc12` (single isomer, unassigned), the IC50 in the assay on HFF [5] was 6.2 µM; in the assay on HFF [6], 1.2 µM; with HFF [7] it was 0.26 µM; in the assay with HFF [8], 0.72 µM.

As to `C[C@H]1OC(n2c(Cl)nc3cc(Cl)c(Cl)cc32)C(O)[C@@H]1O` (single isomer, unassigned), the IC50 in the assay on HFF [1] amounted to 100 µM; with HFF [2], 0.36 µM.

Turning to `CC(=O)OC[C@H]1OC(n2c(Cl)c(C=O)c3cc(Cl)c(Cl)cc32)C(O)[C@@H]1O` (single isomer, unassigned), the IC50 with HFF [5] was 3.3 µM; with HFF [6], 1.6 µM; with HFF [7], 0.22 µM; in the assay on HFF [8] it was 0.88 µM.

For `C[C@H]1OC(n2c(Cl)c(C=O)c3cc(Cl)c(Cl)cc32)C(O)[C@@H]1O` (single isomer, unassigned), the IC50 is 32 µM with HFF [1], 20 µM in assay [3], 0.3 µM in the assay with HFF [2] and 25 µM in assay [4].

Regarding `[N-]=[N+]=NC[C@H]1OC(n2c(Cl)c(C=O)c3cc(Cl)c(Cl)cc32)C(O)[C@@H]1O` (single isomer, unassigned), the IC50 came to 32 µM with HFF [1], 10 µM in assay [3], 0.32 µM with HFF [2] and 25 µM in assay [4].

For `C[C@H]1OC(n2c(Cl)c(C#N)c3cc(Cl)c(Cl)cc32)C(O)[C@@H]1O` (single isomer, unassigned), the IC50 in the assay with HFF [1] worked out at 32 µM; in assay [3], 32 µM; in the assay with HFF [2] it was 0.19 µM; in assay [4] it was 40 µM.

Turning to `N#Cc1c(Cl)n(C2O[C@H](CF)[C@@H](O)C2O)c2cc(Cl)c(Cl)cc12` (single isomer, unassigned), the IC50 in the assay on HFF [1] is 32 µM; in assay [3] it was 40 µM; in the assay with HFF [2], 2.7 µM; in assay [4], 50 µM.

Regarding `O=Cc1c(Cl)n(C2O[C@H](CF)[C@@H](O)C2O)c2cc(Cl)c(Cl)cc12` (single isomer, unassigned), the IC50 in the assay with HFF [1] was found to be 32 µM; in assay [3], 20 µM; in the assay on HFF [2] it was 0.6 µM; in assay [4], 20 µM.

For `Nc1nc2c(ncn2COC(CO)CO)c(=O)[nH]1` [GANCICLOVIR], the IC50 with HFF [5] is 2.5 µM; in the assay with HFF [1], over 100 µM; in the assay with HFF [6], 1.2 µM; in the assay on HFF [7], 1.2 µM; in assay [3], 3.5 µM; in the assay on HFF [8] it was 1.2 µM. The same compound came in with an IC50 in assay [4] of over 100 µM.
